Data from ChEMBL document CHEMBL3352586, “Pyridyl benzamides as a novel class of potent inhibitors for the kinetoplastid Trypanosoma brucei” (J Med Chem, 2014).
≈ marks a conversion by molar mass, not a printed value.

Key:
[1] = Partition coefficient, log D of the compound at pH 7.4 by HPLC method; format: physicochemical; conditions: octanol/water
Summary of the method: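 Distribution coefficient at pH 7.4 was measured chromatographically.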

[2] = Kinetic solubility of the compound at 10 mg/ml at pH 2 by nephelometry; format: physicochemical; conditions: buffer, read-out: Kinetic_solubility
Summary of the method: (§1)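 Kinetic solubility was read by nephelometry at pH 2 and pH 6.5 and reported as μg/mL ranges.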

[3] = Kinetic solubility of the compound at 10 mg/ml at pH 6.5 by nephelometry; format: physicochemical; conditions: buffer, read-out: Kinetic_solubility; summary of the method: as §1
[4] = Plasma protein binding in human […] by chromatographic method; format: ADME, cell-free; conditions: read-out: PPB (converted)
Summary of the method: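 Human plasma protein binding was estimated by a chromatographic method.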

Liver microsome [5] = experiment: Intrinsic clearance in human liver microsomes at 1 uM after 60 mins by LC-MS analysis; format: ADME; conditions: 1 h
Summary of the method: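 In vitro intrinsic clearance was measured in human liver microsomes and expressed per mg protein. A hepatic extraction ratio (E_H) was predicted from the in vitro data.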

[6] = system: Trypanosoma brucei brucei; experiment: Trypanocidal activity against Trypanosoma brucei brucei after 24 hrs by hemocytometry relative to control; format: functional
Summary of the method: (§2)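 T.b. brucei parasites were seeded and held 24 h at 37 °C/5% CO₂. Compounds were diluted in DMEM and added to give the MIC, defined as the lowest concentration at the plateau (>95% activity) of the Alamar blue assay. Wells were viewed by microscope after 24, 48 and 72 h, and sampled wells were counted by hemocytometer. Percentage killed was taken against puromycin (1.15 μM) and 0.4% DMSO controls, in duplicate.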

[7] = system: Trypanosoma brucei brucei; experiment: Trypanocidal activity against Trypanosoma brucei brucei after 48 hrs by hemocytometry relative to control; format: functional; summary of the method: as §2
[8] = system: Trypanosoma brucei brucei; experiment: Trypanocidal activity against Trypanosoma brucei brucei after 72 hrs by hemocytometry relative to control; format: functional; summary of the method: as §2
[9] = system: Trypanosoma brucei brucei; experiment: Antimicrobial activity against bloodstream form of Trypanosoma brucei brucei 427 after 48 hrs by alamar blue assay; format: functional, organism-based; conditions: Trypanosoma brucei, 427, 48 h
[10] = Selectivity index, ratio of IC50 for HEK293 cells to IC50 for Trypanosoma brucei brucei 427; format: toxicity, cell-based; conditions: human, read-out: Ratio IC50
[11] = system: Trypanosoma brucei rhodesiense; experiment: Antimicrobial activity against bloodstream form of Trypanosoma brucei rhodesiense STIB 900 after 70 hrs by alamar blue assay; format: functional, organism-based; conditions: STIB 900, 70 h
Summary of the method: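 Trypanosoma brucei rhodesiense STIB 900 bloodstream-form trypomastigotes, with melarsoprol as reference drug.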

Leishmania donovani = experiment: Antimicrobial activity against amastigote form of Leishmania donovani MHOM/ET/67/L82 after 70 hrs by alamar blue assay; format: functional, organism-based; conditions: MHOM/ET/67/L82, 70 h
Summary of the method: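 Leishmania donovani MHOM-ET-67/L82 axenic amastigotes, with miltefosine as reference drug.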

Plasmodium falciparum = experiment: Antimicrobial activity against erythrocytic stage of Plasmodium falciparum NF54 infected in human washed RBC assessed as [3H]-hypoxanthine incorporation incubated for 48 hrs prior to [3H]-hypoxanthine addition measured after 24 hrs by liquid scintillation counting analysis; format: functional, organism-based
L6 = experiment: Cytotoxicity against rat L6 cells after 70 hrs by alamar blue assay; format: cell-based; conditions: L6, 70 h
Summary of the method: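 Cytotoxicity on the rat skeletal myoblast L-6 strain, with podophyllotoxin as reference drug.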

Trypanosoma cruzi = experiment: Antimicrobial activity against amastigote form of Trypanosoma cruzi Tulahuen C2C4 infected in rat L6 cells after 96 hrs by microscopic analysis; conditions: Tulahuen C2C4, L6, 96 h
[12] = Selectivity index, ratio of IC50 for rat L6 cells to IC50 for bloodstream form of Trypanosoma brucei rhodesiense STIB 900; format: toxicity, cell-based; conditions: read-out: Ratio IC50
Summary of the method: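 Bloodstream-form trypomastigotes of T. b. rhodesiense STIB 900 run with melarsoprol as reference drug. The counter-screen used the rat skeletal myoblast L-6 line, with podophyllotoxin as reference. The index is the L-6 IC50 divided by the parasite IC50.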

Liver microsome [13] = experiment: Drug metabolism in human liver microsomes assessed as M+32 formation at 1 uM after 60 mins by LC-MS analysis in presence of NADPH/UDPGA; format: ADME; conditions: 1 h
Liver microsome [14] = experiment: Drug metabolism in human liver microsomes assessed as M-111 formation at 1 uM after 60 mins by LC-MS analysis in presence of NADPH; format: ADME; conditions: 1 h
Liver microsome [15] = experiment: Drug metabolism in human liver microsomes assessed as M+32 formation at 10 uM after 60 mins by LC-MS analysis in presence of NADPH; conditions: 1 h
Liver microsome [16] = experiment: Drug metabolism in human liver microsomes assessed as M+16 formation at 10 uM after 60 mins by LC-MS analysis in presence of NADPH; conditions: 1 h
Liver microsome [17] = experiment: Drug metabolism in human liver microsomes assessed as M+16 formation at 10 uM after 60 mins by LC-MS analysis in presence of NADPH/UDPGA; conditions: 1 h
Liver microsome [18] = experiment: Drug level in human liver microsomes treated with N-(4-chloropyridin-2-yl)-3-fluoro-2-methylbenzamide at 1 uM after 60 mins by LC-MS analysis in presence of NADPH; format: ADME; conditions: 1 h
Liver microsome [19] = experiment: Drug level in human liver microsomes treated with N-(5-fluoropyridin-2-yl)-2-methylbenzamide at 10 uM after 60 mins by LC-MS analysis in presence of NADPH; conditions: 1 h
Liver microsome [20] = experiment: Drug metabolism in human liver microsomes assessed as M+16(II) formation at 1 uM after 60 mins by LC-MS analysis in presence of NADPH/UDPGA; format: ADME; conditions: 1 h
Liver microsome [21] = experiment: Drug metabolism in human liver microsomes at 1 uM after 60 mins in absence of NADPH/UDPGA by LC-MS analysis; format: ADME; conditions: 1 h
[22] = system: Trypanosoma brucei brucei; experiment: Antimicrobial activity against bloodstream form of Trypanosoma brucei brucei 427 at 10 uM after 48 hrs by alamar blue assay; format: functional; conditions: Trypanosoma brucei, 427, 48 h
Liver microsome [23] = experiment: Drug metabolism in human liver microsomes assessed as M-2 formation at 10 uM after 60 mins by LC-MS analysis in presence of NADPH; conditions: 1 h
Liver microsome [24] = experiment: Drug metabolism in human liver microsomes assessed as M+16(I) formation at 10 uM after 60 mins by LC-MS analysis in presence of NADPH; conditions: 1 h
Liver microsome [25] = experiment: Drug metabolism in human liver microsomes assessed as M+16(II) formation at 10 uM after 60 mins by LC-MS analysis in presence of NADPH; conditions: 1 h

logD [1]	solubility kinetic [2]	solubility kinetic [3]	fraction unbound [4]	CLint (Liver microsome [5])	IC50 [9]	IC50 [11]	IC50 (Plasmodium falciparum)	IC50 (Trypanosoma cruzi)	Structure (SMILES)	Activity [6]	Activity [7]	Activity [8]	selectivity ratio [10]	IC50 (Leishmania donovani)	IC50 (L6)	further results
2.8	50 µg/mL (≈ 201 µM)	25 µg/mL (≈ 101 µM)	0.361	154 µL/min/mg	0.41 µM	0.1 µM	17 µM	176 µM	Cc1c(C(=O)Nc2ccccn2)ccc(F)c1F	92%	99.95%	99.9%	205	> 121 µM	308 µM	–
2.3	12.5 µg/mL (≈ 47.2 µM)	12.5 µg/mL (≈ 47.2 µM)	0.283	254 µL/min/mg	0.47 µM	–	–	–	Cc1c(F)cccc1C(=O)Nc1cc(Cl)ccn1	64.23%	83.7%	98.8%	177	–	–	Drug metabolism (Liver microsome [13]): metabolite_detected; Drug metabolism (Liver microsome [14]): metabolite_detected; Drug metabolism (Liver microsome [15]): metabolite_detected; Drug metabolism (Liver microsome [16]): metabolite_detected; Drug metabolism (Liver microsome [17]): metabolite_detected
2.6	50 µg/mL (≈ 217 µM)	25 µg/mL (≈ 109 µM)	0.321	58 µL/min/mg	0.89 µM	0.61 µM	103 µM	198 µM	Cc1c(F)cccc1C(=O)Nc1ccccn1	–	–	–	94	> 131 µM	310 µM	–
4.7	1.6 µg/mL (≈ 5.12 µM)	< 1.6 µg/mL	0.017	27 µL/min/mg	1.7 µM	0.061 µM	9.7 µM	71 µM	Cc1ccccc1C(=O)Nc1cc(C#Cc2ccccc2)ccn1	–	–	–	> 51	> 96 µM	198 µM	–
2.7	25 µg/mL (≈ 109 µM)	25 µg/mL (≈ 109 µM)	0.44	43 µL/min/mg	–	–	–	–	Cc1ccccc1C(=O)Nc1ccc(F)cn1	–	–	–	–	–	–	Drug metabolism (Liver microsome [20]): metabolite_detected; Drug metabolism (Liver microsome [13]): metabolite_detected; Drug metabolism (Liver microsome [21]): metabolite_notdetected; inhibition at 10 µM [22]: 33%; Drug metabolism (Liver microsome [23]): metabolite_detected; Drug metabolism (Liver microsome [15]): metabolite_detected; Drug metabolism (Liver microsome [24]): metabolite_detected; Drug metabolism (Liver microsome [25]): metabolite_detected

More lines, now with the values behind:

Structure (SMILES)	logD [1]	solubility kinetic [2]	solubility kinetic [3]	fraction unbound [4]	CLint (Liver microsome [5])	IC50 [9]	IC50 [11]	IC50 (Plasmodium falciparum)	IC50 (Trypanosoma cruzi)	Activity [6]	Activity [7]	Activity [8]	selectivity ratio [10]	IC50 (Leishmania donovani)	IC50 (L6)	further results
Cc1cc(Br)ccc1C(=O)Nc1ccccn1	3.2	> 100 µg/mL	> 100 µg/mL	0.119	97 µL/min/mg	1.1 µM	0.045 µM	48 µM	100 µM	–	–	–	60	> 103 µM	193 µM	selectivity ratio [12]: > 4000
COc1ccc(C[C@H](N)C(=O)N[C@H]2[C@@H](O)[C@H](n3cnc4c(N(C)C)ncnc43)O[C@@H]2CO)cc1 [PUROMYCIN]	–	–	–	–	–	–	–	–	–	100%	100%	100%	–	–	–	–
Cc1c(F)cccc1C(N)=O	–	–	–	–	–	–	–	–	–	–	–	–	–	–	–	Drug metabolism (Liver microsome [18]): metabolite_detected
Cc1ccccc1C(=O)Nc1cc(Cl)ccn1	3.4	25 µg/mL (≈ 101 µM)	12.5 µg/mL (≈ 50.7 µM)	0.134	128 µL/min/mg	2.1 µM	0.61 µM	88 µM	168 µM	–	–	–	> 38	168 µM	224 µM	–
Cc1ccccc1C(=O)N(O)c1ccc(F)cn1	–	–	–	–	–	–	–	–	–	–	–	–	–	–	–	Drug metabolism (Liver microsome [19]): metabolite_detected
Cc1ccccc1C(=O)Nc1ccc(O)cn1	–	–	–	–	–	–	–	–	–	–	–	–	–	–	–	Drug metabolism (Liver microsome [19]): metabolite_detected
N=C(N)c1ccc(OCCCCCOc2ccc(C(=N)N)cc2)cc1 [PENTAMIDINE]	–	–	–	–	–	–	–	–	–	58.1%	100%	100%	–	–	–	–
